System: MS2 coat protein
Test: apparent Kd, MS2 coat protein; higher = weaker binding; RNA-MaP array; FMN 200 µM where present
Outline: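 Stalled E. coli RNA polymerase produced the designs on Illumina sequencing-chip clusters. SNAP-549-labelled MS2 coat protein was added from 0.7 or 1.5 nM, doubling to 3 µM, without and then with constant ligand, in 100 mM Tris-HCl pH 7.5, 80 mM KCl, 4 mM MgCl2, BSA, DTT, yeast tRNA and Tween-20. The apparent Kd is the median of filtered per-cluster fits of green signal normalised to red-channel RNA signal and control-cluster median Fmax.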

[1] = designed as: ON switch for flavin mononucleotide, no ligand
[2] = ligand present: flavin mononucleotide, designed as: ON switch for flavin mononucleotide
[3] = designed as: OFF switch for flavin mononucleotide, no ligand
[4] = ligand present: flavin mononucleotide, designed as: OFF switch for flavin mononucleotide

## UUGAAUCGAAACAUGAGGAUCACCCAUGUGUCGUAAUUGACAUAGGAUAUGUAUAUACUUUUAUAAUAGAAGGAUGACGAUACU
[1]
  apparent Kd: 9.09 nM
[2]
  apparent Kd: 7.94 nM

## UUGAUAAGGAGAGGAUAUGGACAUGAGGAUCACCCAUGUACAUGGGAAUAUUUACUGAAUUUUUACUAGAAGGCUUACAUAUUU
[3]
  apparent Kd: 15.8 nM
[4]
  apparent Kd: 12.4 nM

## UUGAUAAGGAGAGGAUAUUGACAUGAGGAUCACCCAUGUACAUGGGAGUGUUUACUGAAUUCUUACGAGAAGGCUUACAUAUUU
[3]
  apparent Kd: 245 nM
[4]
  apparent Kd: 166 nM

## UUGAUGUCAUCAGGAUAUAGUAUUUAAGACAUAUCUUCUUUCAAACAUGAGGAUCACCCAUGUCGCUAGAAGGGAUGAUUGAUU
[3]
  apparent Kd: 17.3 nM
[4]
  apparent Kd: 15.3 nM

## UUGAUGUCAUCAGGAUAUAGUAUUUAAGACAUAUCUUCUUUCUUACAUGAGGAUCACCCAUGUCGCUAGAAGGGAUGAAUGAUU
[3]
  apparent Kd: 18.7 nM
[4]
  apparent Kd: 15.4 nM

## UUGAUUCAUUCCUCCAUAAACAUGAGGAUCACCCAUGUAAGUGAGGAUAUAGUUGGAGUAGUAUACUAGAAGGCACUUAGAUAU
[3]
  apparent Kd: 12.3 nM
[4]
  apparent Kd: 9.75 nM

## UUGCAGUGCGGGUAGGAUAUGUAGGGUGGUACAUGAGGAUCACCCAUGUGUCCACCCUUCUUCCGGCAGAAGGGCCUGUCACUGC
[1]
  apparent Kd: 15.2 nM
[2]
  apparent Kd: 13.5 nM

## UUGCCUCAGAACAUGAGGAUCACCCAUGUGCUGCGGGCAACGUAGGAUAUGAUGGUACGCUACCAUCAGAAGGAUGAUGGUACC
[1]
  apparent Kd: 5.51 nM
[2]
  apparent Kd: 4.99 nM

## UUGCUCGUGUGAGGAUAUGCCGCCGUUUCGGCUGCAGAAGGUACUCUUGUACAUGAGGAUCACCCAUGUCUCUGUUGUUUCGUG
[1]
  apparent Kd: 49 nM
[2]
  apparent Kd: 43.6 nM

## UUGCUGCGGAAGUUCGGCUCUCGCGAGGAUAUACCUACAGGGCCACAUGAGGAUCACCCAUGUACGUAGAAGGCGCGACAGAAA
[3]
  apparent Kd: 15.8 nM
[4]
  apparent Kd: 48 nM

## UUGGACCUCGUAGGAUAUGUAGGAUAUUCCUACAUGAGGAUCACCCAUGUUGACAUGGAAGAAGGACAGAAGGACGAUGUCCAU
[1]
  apparent Kd: 311 nM
[2]
  apparent Kd: 5.32 nM

## UUGGACGUCGUAGCAUAUGUAGGAUAUUCCUACAUGAGGAUCACCCAUGUUGACAUGGAAGAAGGACAGAAGGACGAUGUCCAU
[1]
  apparent Kd: 146 nM
[2]
  apparent Kd: 5.47 nM

## UUGGACGUCGUAGGAUAUGUAGGAUAUUCCUACAUGAGGAUCACCCAUGUUGACAUGGAAGAAGAACAGAAGGACGAUGUCCAU
[1]
  apparent Kd: 212 nM
[2]
  apparent Kd: 6.04 nM

## UUGGACGUCGUAGGAUAUGUAGGAUAUUCCUACAUGAGGAUCACCCAUGUUGACAUGGAAGAAGGAAAGAAGGACGAUGUCCAU
[1]
  apparent Kd: 496 nM
[2]
  apparent Kd: 303 nM

## UUGGACGUCGUAGGAUAUGUAGGAUAUUCCUACAUGAGGAUCACCCAUGUUGACAUGGAAGAAGGACAGAAGGUCGAUGUCCAU
[1]
  apparent Kd: 602 nM
[2]
  apparent Kd: 9.86 nM

## UUGGACGUCGUAGGAUAUGUAGGAUAUUCCUACAUGAGGAUCACCCAUGUUGACAUGGAAGAAGGACAGAGGGACGAUGUCCAU
[1]
  apparent Kd: 454 nM
[2]
  apparent Kd: 11.6 nM

## UUGGACGUCGUAGGAUAUGUAGGAUAUUCCUACAUGAGGAUCACCCAUGUUGACAUGGAAGAAGGACAGCAGGACGAUGUCCAU
[1]
  apparent Kd: 690 nM
[2]
  apparent Kd: 12.9 nM

## UUGGACGUCGUAGGAUAUGUAGGAUAUUCCUACAUGAGGAUCACCCAUGUUGGCAUGGAAGAAGGACAGAAGGACGAUGUCCAU
[1]
  apparent Kd: 158 nM
[2]
  apparent Kd: 4.94 nM

## UUGGACGUCGUAGUAUAUGUAGGAUAUUCCUACAUGAGGAUCACCCAUGUUGACAUGGAAGAAGGACAGAAGGACGAUGUCCAU
[1]
  apparent Kd: 144 nM
[2]
  apparent Kd: 6.12 nM

## UUGGAGAUAGGAUAUACGAGGAGAGUAGAGGGAAGGUGAUGACAUGAGGAUCACCCAUGUAGAAGGAUCAGGAG
[3]
  apparent Kd: 155 nM
[4]
  apparent Kd: 100 nM

## UUGGAGUACGUAGGAUAUGUAGGAUAUUCCUACAUGAGGAUCACCCAUGUAUGCAUGGAAGAAGGACAGAAGGACGUGCUCCAU
[1]
  apparent Kd: 219 nM
[2]
  apparent Kd: 16 nM

## UUGGAGUACGUAGGAUAUGUAGGAUAUUCCUACAUGAGGAUCACCCAUGUUAGCAUGGAAGAAGGACAGAAGGACGUGCUCCAU
[1]
  apparent Kd: 1120 nM
[2]
  apparent Kd: 15.1 nM

## UUGGCUAAACCUCAGAGUACCACAUGAGGAUCACCCAUGUGGAGAAGGGACUUUGUACCGUUGAGUCAGGAUAUUCAUUGGGUA
[3]
  apparent Kd: 5.17 nM
[4]
  apparent Kd: 7.35 nM

## UUGGGUCGGGAGGAUAUUCGGGCUCAUGGGCUUGGAGAAGGCUCGACAUGAGGAUCACCCAUGUAAGUGUACUU
[3]
  apparent Kd: 153 nM
[4]
  apparent Kd: 542 nM

## UUGGGUUUGGGAGGAUAUGGGUAAAAUAAAGUACUAGAAGGCUUAAAUUAUUUUAUAGUUGUAUUACAUGAGGAUCACCCAUGU
[1]
  apparent Kd: 13.6 nM
[2]
  apparent Kd: 10.4 nM

## UUGGUAUUCGUAGGAUAUCUGUCGCCACCGUGUGGAGAAGGACGAACAUGAGGAUCACCCAUGUAUCAUGGUGUGGGCUUUGUU
[3]
  apparent Kd: 504 nM
[4]
  apparent Kd: 470 nM

## UUGGUUGUCGUAGGAUAUGUAGGAUAUUCCUACAUGAGGAUCACCCAUGUUCGCAUGGAAGAAGGACGGAAGGACGAUGACCAA
[1]
  apparent Kd: 233 nM
[2]
  apparent Kd: 153 nM

## UUGUAAACUAUCCGUACAUGAGGAUCACCCAUGUGCAAGAGCAGAAGGACGUGGCACUCGAGUACGUAGGAUAUGCAUGGAUGG
[1]
  apparent Kd: 27.1 nM
[2]
  apparent Kd: 9.59 nM

## UUGUACCGGUGAGGAUAUUUUUAAUAGAACUUUAUGAUAUACAUGAGGAUCACCCAUGUUACUUUAAAGAAGGCAUCGGAUUAU
[3]
  apparent Kd: 18.9 nM
[4]
  apparent Kd: 14.8 nM

## UUGUUACGAUUAGGAUAUUAUAGAUUGAAUAGUAUGAUUUACAUGAGGAUCACCCAUGUUACAUUUAAGAAGGAAUCGAAUUAU
[3]
  apparent Kd: 21.1 nM
[4]
  apparent Kd: 16.9 nM

## UUGUUGUAUGUAGGAUAUGCGUGUUAUUAUUAUGCAGAAGGACAUGAGGAUCACCCAUGUAUAUUAUUAUUAUAUGUUAUAUAU
[3]
  apparent Kd: 25 nM
[4]
  apparent Kd: 23.9 nM

## UUGUUGUCAGGAUAUCGUUAAUUUAAUUGUUUGUAUUAGUUCGAGAAGGGACAUGAGGAUCACCCAUGUUUGUU
[3]
  apparent Kd: 34.5 nM
[4]
  apparent Kd: 73.5 nM

## UUGUUUAGAAAUUAACAUGAGGAUCACCCAUGUAUUGGAUCAGAGGAUAUGCAUGUUUGAUUGUAGCAGAAGGCUGAUUGUUGA
[1]
  apparent Kd: 50.6 nM
[2]
  apparent Kd: 45.1 nM

## UUUAAACAUGAGGAUCACCCAUGUCGUUCAAAUCAAGGAUAUCAAGCGUAUGCGCACGCUUGAGAAGGUGAAGCUC
[1]
  apparent Kd: 47.2 nM
[2]
  apparent Kd: 135 nM

## UUUAAGUGAGGAUAUACGAAUAGUAAGUAAGUAUUACAGACGUAGAAGGCACAUGAGGAUCACCCAUGUAAAUA
[3]
  apparent Kd: 30.1 nM
[4]
  apparent Kd: 28.2 nM

## UUUACAUACAUGAGGAUCACCCAUGUGUUCACCCAUGUAAAUCAGGAUAUAUAUAUAUAGAAUGUAUAGAAGGGAUAAUUUUUU
[3]
  apparent Kd: 97.5 nM
[4]
  apparent Kd: 99.7 nM

## UUUACAUGAGGAUCACCCAUGUAUAGAACGGUUAAUUAAAGUGAGGAUAUACAUAAUUUUAUAUUGUAGAAGGCACUGGGUACA
[1]
  apparent Kd: 14.3 nM
[2]
  apparent Kd: 17.5 nM

## UUUACAUGAGGAUCACCCAUGUUAAAAUAAUUAAUUAUAAGUGAGGAUAUAUAAAUUAUAAAAUUGUAGAAGGCACUGGGUAUC
[1]
  apparent Kd: 47.9 nM
[2]
  apparent Kd: 44.5 nM

## UUUACAUGAGGAUCACCCAUGUUUUGAAAGAUUAGUUUUGGUGAGGAUAUACAUGAUAAAGAAUUGUAGAAGGCACUGGGUACA
[1]
  apparent Kd: 45.4 nM
[2]
  apparent Kd: 28.6 nM

## UUUACUUACGAAGGAUAUGGUUACAUGAGGAUCACCCAUGUAUGUAUAUUGAUCUAGUAUUUUAACCAGAAGGUCGUGAUUAUU
[3]
  apparent Kd: 31.8 nM
[4]
  apparent Kd: 46.9 nM

## UUUAGUUCAGGAUAUGUAGAUUUUAACAUGAGGAUCACCCAUGUAGAUCCUGAUCCUGCUACAGAAGGGAAUAUUU
[3]
  apparent Kd: 23.1 nM
[4]
  apparent Kd: 25.1 nM

Source: the EternaBench riboswitch data
